Assay outcomes (PubChem)
MrgX1 allo act: human MrgX1 positive allosteric modulation, primary screen; AID 588675; hit rate 0.63% among 310,000; MrgX1-HEK293, Fluo-4 calcium flux, FDSS; hits give high values; Q96LB2; B-score at 10 µM;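 active = plate-corrected calcium response at least 3 library SD above typical, normal starting fluorescence, not activating the receptor alone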;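 note: compound read alongside a low EC10 to EC30 dose of BAM8-22 agonist; peak minus trough fluorescence over baseline measured at the second addition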
Target sequence (Q96LB2 whole entry, looked up): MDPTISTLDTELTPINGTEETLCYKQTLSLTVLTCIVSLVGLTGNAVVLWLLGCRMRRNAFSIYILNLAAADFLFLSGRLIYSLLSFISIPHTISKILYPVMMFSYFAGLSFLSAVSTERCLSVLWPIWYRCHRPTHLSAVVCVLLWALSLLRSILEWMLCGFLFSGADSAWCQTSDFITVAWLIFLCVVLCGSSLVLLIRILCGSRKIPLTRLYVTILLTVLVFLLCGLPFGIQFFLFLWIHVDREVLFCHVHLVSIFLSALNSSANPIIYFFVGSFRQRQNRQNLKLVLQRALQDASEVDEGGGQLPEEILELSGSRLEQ
MrgX1 antagonist: antagonists of human MrgX1 receptor; Q96LB2; MRGX1-HEK293 calcium flux, Fluo-4, BAM8-22 antagonism; hits give low values; B-score at 10 µM; hit rate 1.3% among 310,000;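 active = calcium-response B-score plate-corrected more than 3 library SD below zero, starting fluorescence within 5 deviations, no agonist response on first addition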;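 note: peak minus trough fluorescence over baseline after final BAM8-22 challenge near maximal dose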
MrgX1 ag: activates human MrgX1 receptor signaling. Q96LB2. MrgX1-HEK293 cells, Fluo-4 calcium fluorescence, agonist mode; hits give high values. B-score at 10 µM. hit rate 0.44% among 310,000;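 active = calcium response B-score plate-corrected fluorescence ratio at least 3 library SD, with starting fluorescence B-score inside 5 SD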
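Test system: HEK293 cells stably expressing human MrgX1 receptor; Input: fifteen thousand cells per well; Dosing: compound delivered in addition one of three; Schedule: overnight seeding, then 1 h dark dye loading; Technique: Fluo-4 NW calcium fluorescence; Measure: B-scored fluorescence response ratio; Controls: positive and negative controls per plate.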
RGS4 pot: potentiators or activators of RGS4. AID 463111. hit rate 0.92% among 310,000. B-score at 10 µM. HEK293 M3R/inducible RGS4, carbachol calcium flux Fluo4; hits give low values;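 active = B-score of the integrated calcium signal more than 4 SD below the library mean, with starting fluorescence not abnormally high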;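 note: negative B-score means reduced calcium response which marks RGS4 activation or potentiation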
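Also added: carbachol at ECmax as muscarinic agonist stimulus; Assay system: HEK293 cells with stable M3R and inducible RGS4; Timing: overnight RGS4 induction, 30 min dye load 37 °C, 20 min compound RT; Measured by: Fluo4-AM (2 µM) calcium-flux fluorescence, kinetic read.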
RGS4 block: inhibitors of human RGS4; AID 463165; hit rate 0.45% among 310,000; HEK293 M3R/RGS4 inducible, Fluo-4 calcium flux; hits give high values; triggered by carbachol at its EC20; B-score at 10 µM;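 active = B-score, a plate-corrected calcium signal, over three deviations above library mean, with baseline fluorescence within five deviations of library mean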;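 note: RGS4 expression induced by doxycycline in cells with stable M3 receptor; B-score is computed from the integrated fluorescence ratio over baseline after carbachol; higher B-score means a larger calcium signal and so more RGS4 inhibition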
Target sequence (P49798 whole entry, looked up): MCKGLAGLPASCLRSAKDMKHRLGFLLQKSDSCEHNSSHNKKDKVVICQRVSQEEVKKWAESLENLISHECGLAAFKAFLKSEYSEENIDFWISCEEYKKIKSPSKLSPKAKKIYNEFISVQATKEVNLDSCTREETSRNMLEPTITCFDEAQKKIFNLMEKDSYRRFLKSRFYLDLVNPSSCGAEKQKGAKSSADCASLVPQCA
Lipid droplet: modulators of hepatic lipid droplet formation. AID 1656. AML12 mouse hepatocytes, oleate lipid droplets, BODIPY imaging. inhibition, % at 6.5 µM. hit rate 0.4% among 240,000;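 active = lipid droplet intensity inhibited by at least 50%, with more than 500 cells counted; inconclusive = wells with under 300 cells, treated as cytotoxic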
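Test system: AML12 hepatocytes (mouse); reagent: oleate loading, 100 µM; dosing: one dose, 6.5 µM compound; incubation: overnight exposure; signal: fluorescence imaging, 20x objective, two fields per well; read-out basis: % inhibition of corrected integrated BODIPY droplet signal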
MrgX1 allo conf: confirmation of human MrgX1 receptor positive allosteric modulators; shares compounds with MrgX1 allo act; MrgX1-HEK293, Fluo-4 calcium fluorescence, FDSS; hit rate 13% among 1,200; activation (ratio percentage), % at 10 µM;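 active = ratio at least 3 SD above the weak peptide control, stable starting fluorescence, no direct agonism earlier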;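 note: compound followed by low BAM8-22 agonist challenge near EC20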
MrgX1 ant reconf: human MrgX1 receptor antagonism, re-confirmation screen; remaining BAM8-22 calcium response % of control (hits give low values), % at 10 µM; MrgX1-HEK293, BAM8-22 calcium flux, Fluo-4; hits give low values; hit rate 19% among 2,300; shares compounds with MrgX1 antagonist;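 active = remaining agonist calcium response no higher than 100% minus 3 SD of agonist-only control wells, with starting fluorescence near control levels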;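 note: agonist BAM8-22 given at a near maximal EC90 to ECmax level; peak minus minimum fluorescence divided by baseline after agonist addition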
HEK293 Ca flux: activity in parental HEK293 cells lacking MrgX1 | AID 624111 | hit rate 2% among 4,000 | fluorescence ratio F(max-min)/F0 at 10 µM | shares compounds with MrgX1 antagonist | Fluo-4 calcium fluorescence, FDSS;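 active = duplicate-averaged calcium fluorescence ratio at least three times the standard deviation of buffer wells, a nonspecific response in parental cells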
HEK293 Ca counter: activity in parental HEK293 cells without MrgX1. parental HEK293 calcium flux, Fluo-4 fluorescence ratio; hits give high values. shares compounds with MrgX1 antagonist. hit rate 0.4% among 4,000. fluorescence ratio F(max-min)/F0 at 10 µM. AID 624114;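 active = calcium fluorescence ratio, averaged over duplicates, at least 3 SD of the buffer-well ratio, meaning a nonspecific response in receptor-free cells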;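 note: untransfected parental HEK293 lacking MrgX1 used as counterscreen for MrgX1 allosteric activators; fluorescence change taken during the second addition on a kinetic imager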
HEK293 Ca cntr2: activity in parental HEK293 cells lacking MrgX1 receptor | shares compounds with MrgX1 antagonist | Fluo-4 calcium fluorescence (FDSS); hits give high values | fluorescence ratio F(max-min)/F0 at 10 µM | hit rate 8.7% among 4,000 | AID 624115;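 active = calcium fluorescence ratio at least three times the spread of buffer wells, meaning a non-specific response in parental cells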
* = called active by the depositor; i = inactive; ? = inconclusive; . = no result given. Hits are enriched below; roughly 3.8% of the tested compounds scored in any of these assays.

SMILES	MrgX1 allo act	MrgX1 antagonist	MrgX1 ag	RGS4 pot	RGS4 block	Lipid droplet	MrgX1 allo conf	HEK293 Ca flux	HEK293 Ca counter	HEK293 Ca cntr2	others
Cc1cc(C)c2[nH]c(O)c(N=NC3=NC(=O)CS3)c2c1	i	i	i	i	i	17	.	.	.	.
NNc1nc(-c2ccccc2Cl)nc2sc3c(c12)CCCC3	32*	i	i	i	i	4	i	i	i	i
C=C(C)CNC(=S)Nc1cccc(S(=O)(=O)NC2=NCCC2)c1	11*	i	i	i	i	2	i	i	i	i
Cc1cc(OCC(=O)Nc2ccccc2N2CCCC2)ccc1C(C)C	22*	i	i	i	i	.	13%*	i	i	i
CCC(C)Sc1cc(-c2nc3ccc(C)cn3c2NCc2ccccc2)ccc1OC (stereo not drawn)	i	i	i	i	i	.	.	.	.	.
COc1ccc(N(C)S(=O)(=O)c2ccc3c(c2)NC(=O)CO3)c(OC)c1	7*	i	i	i	i	-1	i	i	i	i
CCOC(=O)c1ccc(NC(=O)CSc2nc3c(c(=O)n2C)SC(C)C3)cc1 (stereo not drawn)	i	i	i	i	i	.	.	.	.	.
Cc1cc(OCC(=O)Nc2ccccc2N2CCCCC2)ccc1C(C)C	6.9*	i	i	i	i	.	i	i	i	i
Cc1ccc(CCNC(=O)Cn2ccc3cc(S(=O)(=O)N4CCCC4)ccc32)cc1	i	i	i	i	i	-15	.	.	.	.
COc1ccc(CC(=O)NC(C)(C)C)cc1S(=O)(=O)N1CCOCC1	i	i	i	i	i	18	.	.	.	.
COc1ccc(C(=O)NC2=NCCS2)cc1S(=O)(=O)N1CCCCC1C (stereo not drawn)	i	i	i	i	i	-3	.	.	.	.
COC(=O)CN1C(=O)C2(C(C#N)=C(N)Oc3c2c(C)nn3-c2ccccc2)c2ccccc21 (stereo not drawn)	7.4*	i	i	i	i	8	i	i	i	i
ClC(CCN1CCN(Cc2ccccc2)CC1)c1ccccc1 (stereo not drawn)	i	i	i	i	i	.	.	.	.	.
Cc1csc(NC(=O)c2cncc(Br)c2)n1	15*	i	i	i	i	-6	i	i	i	i
O=C(O)CSc1ncnc2scc(-c3ccc(Br)cc3)c12	10*	i	i	i	i	0	i	i	i	i
O=C(O)C1CC=CCC1C(=O)Nc1ccc(N2CCN(Cc3ccccc3)CC2)cc1 (stereo not drawn)	7.4*	i	i	i	i	-4	i	i	i	i
CCc1ccc(C(=O)COC(=O)c2ccccc2OC)cc1	i	i	i	i	i	2	.	.	.	.
Cc1cc(N2CCN(C)CC2)nc2ccc(NC(=S)N3CCC4(CC3)OCCO4)cc12	7.4*	i	i	i	i	4	i	i	i	i
CCN1CCN(C(=O)c2nn(C)c3c2CS(=O)(=O)c2ccccc2-3)CC1	i	i	i	i	i	-16	.	.	.	.
CC1(OC(=O)c2cccs2)C(=O)C=C2C=C3CCCN3C=C2C1=O (stereo not drawn)	i	i	i	i	i	-20	.	.	.	.
COc1cccc2cc(C(=O)C3=C(O)C(=O)N(CCN4CCOCC4)C3c3cccc(Cl)c3)oc12 (stereo not drawn)	i	i	i	i	i	-7	.	.	.	.
COc1ccc(-c2cc(C(=O)Nc3c(F)cc(F)cc3Br)no2)cc1	8.9*	i	i	i	i	-13	i	i	i	i
CCOC(=O)c1c(N)sc2c(OCC)c(Br)ccc12	i	i	i	i	i	0	.	.	.	.
COCCn1c(=NC(=O)C(C)(C)C)sc2cc([N+](=O)[O-])ccc21	i	i	i	i	i	-29	.	.	.	.
CC(=O)Nc1ccc(NC(=O)c2ccccc2CCc2ccccc2)cc1	15*	i	i	i	i	2	i	i	i	i
SMILES	MrgX1 allo act	MrgX1 antagonist	MrgX1 ag	RGS4 pot	RGS4 block	Lipid droplet	MrgX1 allo conf	HEK293 Ca flux	HEK293 Ca counter	HEK293 Ca cntr2	others
O=C1CCC2=C(CCCC2=O)N1	10*	i	i	i	i	11	i	i	i	i
COc1ccc(-n2c(O)c(/C=N/Nc3nc(C)cc(C)n3)c3ccccc3c2=O)cc1OC	i	i	i	i	i	5	.	.	.	.
COc1ccc2[nH]c3c(N4CC(C)OC(C)C4)ncnc3c2c1 (stereo not drawn)	i	i	i	i	i	8	.	.	.	.
COC(=O)C1CCN(c2cc(Cl)nc(N)n2)CC1	8.1*	i	i	i	i	-5	i	i	i	i
CCOC(=O)CNC(=O)CSc1nc(-c2ccc(OC)cc2)ns1	12*	i	i	i	i	0	i	i	i	i
COc1ccc(N2C(=S)N(C(=O)c3ccccc3)C(=Nc3ccccc3)C2=Nc2ccccc2)cc1	i	i	i	i	i	.	.	.	.	.
COc1ccc(C(=O)NNC(=O)CCn2nnc(-c3ccc(C)cc3)n2)cc1OC	i	i	i	i	i	-3	.	.	.	.
O=C(COC(=O)c1cccs1)c1ccccc1	18*	i	i	i	i	.	i	i	i	i
Cc1ccc(C(F)(F)F)cc1NC(N)=S	7.2*	i	i	i	i	-6	i	i	i	i
Cc1occc1C(=O)NNC(=O)Nc1ccc([N+](=O)[O-])cc1	i	i	i	i	i	-2	.	.	.	.
CC(C)CC(O)(c1ccccc1)C(CN1CCOCC1)c1ccccc1 (stereo not drawn)	i	i	i	i	i	-5	.	.	.	.
